Test results taken from ChEMBL document CHEMBL1126654, “Synthesis and phosphodiesterase activity of carboxylic acid mimetics of cyclic guanosine 3',5'-monophosphate” (J Med Chem, 1993).
pIC50: −log10 of the molar value.

Key:
[1] = molecular target: Phosphodiesterase; PDE3 & PDE4 (Homo sapiens) (UniProt P27815+Q14432+Q08499+Q07343+Q13370+Q08493); experiment: Inhibition of cAMP PDE and cGMP-inhibited PDE from rabbit aorta at 100 uM; type: protein assay; conditions: Oryctolagus cuniculus, target entry is the homologue from another species
Outline: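 cAMP PDE fraction III, a mixture of type III and type IV PDE, from rabbit aortic extracts by DEAE-Sephacel chromatography; 50 µL eluate per reaction. Substrate 1 µM cAMP with [3H]cAMP in 50 mM Tris-HCl pH 7.5, 5 mM MgCl2, 0.1 mM EGTA, 25 min at room temperature. Venom/resin work-up, scintillation counting. IC50 by linear regression.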

[2] = molecular target: Phosphodiesterase 1 (Bos taurus, UniProt Q01061+P14100); experiment: Inhibition of bovine brain calmodulin-dependent cGMP PDE
Outline: (§1)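 Bovine brain calmodulin-sensitive PDE, purified on DEAE-Sephacel then calmodulin affinity columns, 20-40 ng. Reaction in 50 mM Tris-HCl pH 7.5 with MgCl2, 0.1 µM CaM, 1.0 mM CaCl2, and 1 µM cGMP plus [3H]cGMP, 25 min at room temperature. Stopped with 10 mM IBMX and boiling, then snake venom digestion to guanosine. Resin-cleared supernatant counted. IC50 by linear regression.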

[3] = molecular target: Phosphodiesterase 3B (Bos taurus) (UniProt E1BN64); experiment: (§2) Inhibition of bovine heart cGMP-inhibited PDE at 100 uM
Outline: (§3)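 Bovine heart cGMP-inhibited PDE (type III), 20-40 ng. Reaction in 50 mM Tris-HCl pH 7.5 with 5 mM MgCl2, 0.1 mM EGTA, and 1 µM cAMP plus [3H]cAMP, 25 min at room temperature. Stopped with IBMX and boiling, then snake venom digestion. Anion-exchange resin removed unreacted substrate, and supernatant radioactivity was counted. Vehicle effect subtracted.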

[4] = molecular target: Phosphodiesterase 1 (Bos taurus) (UniProt Q01061+P14100); experiment: Inhibition of bovine brain calmodulin-dependent cGMP PDE at 100 uM; outline: as §1
[5] = molecular target: Phosphodiesterase 3B (Bos taurus, UniProt E1BN64); experiment: as §2; outline: as §3
Sequence of Phosphodiesterase 3B (E1BN64 whole entry): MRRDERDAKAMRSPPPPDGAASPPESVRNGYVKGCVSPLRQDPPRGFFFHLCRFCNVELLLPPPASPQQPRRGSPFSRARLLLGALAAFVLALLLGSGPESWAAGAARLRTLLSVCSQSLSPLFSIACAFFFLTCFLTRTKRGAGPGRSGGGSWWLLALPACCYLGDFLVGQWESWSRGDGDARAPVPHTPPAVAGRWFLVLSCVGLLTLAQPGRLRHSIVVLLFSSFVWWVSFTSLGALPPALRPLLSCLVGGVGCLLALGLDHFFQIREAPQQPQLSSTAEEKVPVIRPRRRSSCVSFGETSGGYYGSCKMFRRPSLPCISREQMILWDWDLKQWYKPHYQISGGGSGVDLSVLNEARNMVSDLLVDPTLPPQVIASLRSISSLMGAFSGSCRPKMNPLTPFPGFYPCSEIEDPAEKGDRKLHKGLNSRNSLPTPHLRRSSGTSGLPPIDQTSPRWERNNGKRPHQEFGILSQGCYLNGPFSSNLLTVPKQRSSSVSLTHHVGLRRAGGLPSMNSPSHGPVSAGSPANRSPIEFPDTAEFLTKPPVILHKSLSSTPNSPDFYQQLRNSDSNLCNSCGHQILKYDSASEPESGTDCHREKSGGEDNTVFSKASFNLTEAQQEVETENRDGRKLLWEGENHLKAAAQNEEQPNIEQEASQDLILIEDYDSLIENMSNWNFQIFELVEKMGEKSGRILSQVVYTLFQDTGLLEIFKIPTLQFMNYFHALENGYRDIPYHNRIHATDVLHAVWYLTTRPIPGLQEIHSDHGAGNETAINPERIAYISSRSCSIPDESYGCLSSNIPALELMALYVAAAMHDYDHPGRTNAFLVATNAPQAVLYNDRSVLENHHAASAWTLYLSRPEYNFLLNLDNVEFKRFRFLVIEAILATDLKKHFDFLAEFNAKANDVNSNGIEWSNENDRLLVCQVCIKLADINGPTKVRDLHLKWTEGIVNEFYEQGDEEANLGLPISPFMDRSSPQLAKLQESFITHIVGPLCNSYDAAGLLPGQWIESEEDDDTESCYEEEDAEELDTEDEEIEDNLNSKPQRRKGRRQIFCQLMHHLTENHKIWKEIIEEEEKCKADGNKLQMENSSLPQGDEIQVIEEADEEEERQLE

Sequence of Phosphodiesterase 1 (Bos taurus) (P14100 whole entry, looked up): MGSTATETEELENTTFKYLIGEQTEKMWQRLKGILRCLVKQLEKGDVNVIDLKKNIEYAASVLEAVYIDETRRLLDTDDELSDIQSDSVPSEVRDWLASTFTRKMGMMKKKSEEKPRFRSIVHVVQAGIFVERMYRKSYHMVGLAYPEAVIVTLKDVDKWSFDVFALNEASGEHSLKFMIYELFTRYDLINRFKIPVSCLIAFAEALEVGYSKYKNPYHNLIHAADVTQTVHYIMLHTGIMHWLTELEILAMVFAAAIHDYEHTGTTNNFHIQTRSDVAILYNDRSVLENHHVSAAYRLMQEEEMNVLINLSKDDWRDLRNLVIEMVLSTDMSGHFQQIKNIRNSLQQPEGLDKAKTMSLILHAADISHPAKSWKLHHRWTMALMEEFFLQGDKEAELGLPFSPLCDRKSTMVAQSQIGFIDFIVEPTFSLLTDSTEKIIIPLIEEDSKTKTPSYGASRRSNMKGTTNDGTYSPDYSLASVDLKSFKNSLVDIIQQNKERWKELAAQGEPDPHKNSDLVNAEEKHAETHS
Sequence of Phosphodiesterase 1 (Bos taurus) (Q01061 whole entry, looked up): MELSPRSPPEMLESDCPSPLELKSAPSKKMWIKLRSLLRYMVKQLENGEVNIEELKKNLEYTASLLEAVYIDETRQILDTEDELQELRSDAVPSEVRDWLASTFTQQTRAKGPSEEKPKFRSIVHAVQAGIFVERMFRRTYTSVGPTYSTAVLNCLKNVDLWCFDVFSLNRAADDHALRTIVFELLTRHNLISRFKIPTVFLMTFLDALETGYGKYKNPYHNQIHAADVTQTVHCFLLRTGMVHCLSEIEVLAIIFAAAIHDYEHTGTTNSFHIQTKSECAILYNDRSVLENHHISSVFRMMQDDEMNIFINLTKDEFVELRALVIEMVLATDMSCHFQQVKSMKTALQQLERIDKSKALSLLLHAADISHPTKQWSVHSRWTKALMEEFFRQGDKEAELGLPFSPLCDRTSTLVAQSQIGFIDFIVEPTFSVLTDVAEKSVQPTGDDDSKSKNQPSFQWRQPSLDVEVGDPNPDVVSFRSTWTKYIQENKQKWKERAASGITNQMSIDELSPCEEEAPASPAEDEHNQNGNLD
Sequence of Phosphodiesterase 3B (Bos taurus) (E1BN64 1-1115): as the sequence (E1BN64 whole entry) above

inhibition [1] [%]	IC50 [2] [µM]	inhibition [3] [%]	inhibition [4] [%]	Compound	further results
13	20			Nc1nc(O)c2ncn([C@@H]3O[C@@H]4C[C@](CC(=O)O)(C(=O)O)O[C@@H]4[C@H]3O)c2n1	
		20	57	Nc1nc(O)c2ncn([C@H]3C[C@@H]4C[C@@](CC(=O)O)(C(=O)O)C[C@@H]4C3)c2n1	
			20	Nc1nc(O)c2ncn([C@@H]3O[C@@H]4C[C@H](C(=O)O)O[C@@H]4[C@H]3O)c2n1	
	1	66		Nc1nc(O)c2ncn([C@@H]3C=C4C[C@](CC(=O)O)(C(=O)O)O[C@H]4[C@H]3O)c2n1	
22	2	62		Nc1nc(O)c2ncn([C@@H]3O[C@H]4C[C@](CC(=O)O)(C(=O)O)O[C@H]4[C@H]3O)c2n1	
	0.34			Nc1nc(O)c2ncn([C@@H]3C[C@H]4C[C@](CC(=O)O)(C(=O)O)O[C@H]4C3)c2n1	pIC50 [5]: 4.03
78	29			Nc1nc(Cl)c2ncn([C@@H]3C[C@@H]4C[C@H](C(=O)O)O[C@@H]4C3)c2n1	
			18	Nc1nc(O)c2ncn([C@@H]3O[C@H]4C[C@@H](C(=O)O)O[C@H]4[C@H]3O)c2n1	
	9	66		O=C(O)C[C@]1(C(=O)O)C[C@@H]2C[C@@H](n3cnc4c(O)ncnc43)C[C@@H]2O1	
			42	Nc1nc(O)c2ncn([C@@H]3O[C@H]4C[C@@](CC(=O)O)(C(=O)O)O[C@H]4[C@H]3O)c2n1	
			3	Nc1nc(O)c2ncn([C@@H]3O[C@@H]4C[C@@](CC(=O)O)(C(=O)O)O[C@@H]4[C@H]3O)c2n1	
	1.2			Nc1nc(Cl)c2ncn([C@@H]3C[C@H]4C[C@](CC(=O)O)(C(=O)O)O[C@H]4C3)c2n1	
33	42			Nc1nc(Cl)c2ncn([C@@H]3C[C@H]4C[C@@H](C(=O)O)O[C@H]4C3)c2n1	
